Bioassay records (PubChem BioAssay)
In the library only some 1.6% were active in any assay of this set; here they are far more common.
PKA-R1A activ – activators of PKA-R1A complex; actives 0.083% (n = 340,000); PKA-R1A dissociation, Cy5-IP20 fluorescence polarization; scaled: DMSO 0%, 113 µM cGMP 100%; activation, % at 11.4 µM; P00514+P68181;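 active = percent activation above the mean of all tested compounds plus 3 SD, cut at about 19% in these data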;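 note: higher means more PKAc released from R1A so a rise in polarization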
TPT1 inh – blocks Candida albicans tRNA 2'-phosphotransferase; inhibition, % at 5 µM; actives 0.81% (n = 300,000); recombinant caTPT1, FP RNA substrate dephosphorylation;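 active = inhibition above the mean of all tested compounds plus 3 SD, set per screening campaign, cut at about 24% in these data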
Rpn11 inh – blocks the human proteasome subunit Rpn11; O00487; human 26S proteasome, Ub4-pepOG fluorescence polarization; 20S core pre-blocked with epoxomicin; calls only at 20 µM; actives 0.59% (n = 360,000);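 active = inhibition at 20 µM, scaled to each plate's controls, above about 33%, limit read from the data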
HNF4A DNA FP – change in binding of human HNF4 alpha to DNA; P41235; HNF4a-FITC DNA binding, fluorescence polarization, 1 h; activity change, % at 10 µM; actives 0.3% (n = 360,000); AID 1224865; in the data active = activity change above about 30%, passing the limit was not always enough
Target sequence (P41235 whole entry, looked up): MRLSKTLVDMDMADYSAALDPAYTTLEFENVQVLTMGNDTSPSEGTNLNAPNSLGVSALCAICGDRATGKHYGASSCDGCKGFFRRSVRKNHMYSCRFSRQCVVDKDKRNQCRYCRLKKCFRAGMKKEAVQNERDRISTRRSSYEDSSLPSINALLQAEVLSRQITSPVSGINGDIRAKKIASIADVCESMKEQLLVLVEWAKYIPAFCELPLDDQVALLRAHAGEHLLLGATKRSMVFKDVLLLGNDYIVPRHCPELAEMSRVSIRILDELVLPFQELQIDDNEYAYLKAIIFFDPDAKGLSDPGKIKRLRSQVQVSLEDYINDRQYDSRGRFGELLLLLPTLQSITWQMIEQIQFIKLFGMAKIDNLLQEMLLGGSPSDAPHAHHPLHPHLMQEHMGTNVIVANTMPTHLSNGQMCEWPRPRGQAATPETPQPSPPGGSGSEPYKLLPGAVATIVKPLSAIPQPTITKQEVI
CSN deneddyl inh – CSN deneddylation inhibition; AID 651999; Purified CSN, SCF-Nedd8-OG deneddylation, fluorescence polarization; inhibition, % at 12.5 µM; actives 0.38% (n = 360,000); Q92905;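 active = pattern-corrected inhibition above about 35%, with an unprinted fluorescence ratio check between 0.5 and 1.5, limit read from the data, passing the limit was not always enough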
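Assay system: HEK293T-derived human Csn5 enzyme; quantity: 0.24 nM enzyme; medium: Tris/NaCl/DTT buffer, pH 7.5; also added: substrate SCFSkp2-Nedd8OG, 10 nM; doses: 12.5 µM compound; schedule: 90 min reaction at room temperature; signal: FP; read-out: % inhibition of substrate cleavage by Csn5; benchmarks: substrate-only high control, full reaction low control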
PKA-R2B act – activators of human PKA-R2B complex; activation, % at 11.4 µM; AID 504700; actives 0.079% (n = 340,000); PKA-R2B holoenzyme dissociation, Cy5-IP20 fluorescence polarization; R2B truncated from residue 108, S112A mutant; 0% DMSO only, 100% 113 µM cGMP;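 active = activation above a cutoff set at the mean over all compounds plus 3 SD, cut at about 18% in these data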;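 note: higher means more holoenzyme dissociation and a rise in polarization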
Rpn11 inh conf – Rpn11 inhibition confirmation, single concentration | shares compounds with Rpn11 inh | purified human 26S proteasome, Ub4-pepOG fluorescence polarization; proteasome pretreated with epoxomicin | inhibition, % at 20 µM | actives 29% (n = 1,900) | AID 602318
MMP-2 inh – blocks human MMP-2, flagging nonselective RPN11 hits | actives 4% (n = 1,900) | shares compounds with Rpn11 inh | recombinant MMP-2, FRET peptide cleavage fluorescence | inhibition, % at 20 µM;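 note: human MMP-2 activated beforehand with APMA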
Thrombin inh – blocks bovine thrombin, flagging nonselective RPN11 hits. actives 13% (n = 1,900). shares compounds with Rpn11 inh. bovine thrombin cleavage of Ub4-pepOG, fluorescence polarization. inhibition, % at 20 µM. AID 602333;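 active = mean inhibition at least 40% at 20 µM, or signal 3 deviations below plate average, so some actives read negative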
Hits are given with their value; – = inactive; · = not tested or not shown; + = active, no number. Cut-off read from the data, not from the text of the source, unless noted: active = inhibition above about 40%; inactive = the rest.

SMILES	PKA-R1A activ	TPT1 inh	Rpn11 inh	HNF4A DNA FP	CSN deneddyl inh	PKA-R2B act	Rpn11 inh conf	MMP-2 inh	Thrombin inh
COc1ccc2oc(=O)c(C(=O)NCc3ccccc3)cc2c1	–	–	–	–	–	–	·	·	·
O=C(COc1ccc2c3c(c(=O)oc2c1)CCC3)Nc1ccc(CCO)cc1	–	–	+	–	–	–	–	–	–
O=C(NCCN1C(=O)S/C(=C\c2ccc(F)cc2)C1=O)C1CCN(S(=O)(=O)c2cccs2)CC1	–	–	–	–	–	–	·	·	·
O=C(COC(=O)c1n[nH]c2ccccc12)NC(=O)NCc1ccco1	–	–	–	–	–	–	·	·	·
C#CCOCCOCCOCCNc1nc(N2CCN(C(=O)[C@H](Cc3cc4ccccc4[nH]3)n3cc([C@@H](N)C(C)CC)nn3)CC2)nc(N2CCN(C(=O)[C@H](CCCCN)n3cc([C@@H](N)CO)nn3)CC2)n1 (stereo partly specified)	·	–	·	·	·	·	·	·	·
Cc1nc(N)sc1-c1csc(Nc2ccc(S(N)(=O)=O)cc2)n1	–	·	+	–	–	–	–	–	–
NC(=O)c1ccc(NC(=O)c2cnc3ccccc3n2)cc1	–	–	–	–	–	–	·	·	·
CNc1nc(SC)nc(N(C)C#N)n1	–	–	–	–	–	–	·	·	·
CCOC(=O)C1CCCN(C(=O)CCn2nnnc2CN2CCOCC2)C1 (stereo unspecified)	–	–	–	–	–	–	·	·	·
O=C(Nc1ccc(Cl)c(Cl)c1)Nc1nnc(-c2ccncc2)s1	–	–	+	–	–	–	–	–	–
CN(CC(=O)Nc1ccccc1C(F)(F)F)C(=O)c1cc2c(s1)CCCCC2	–	–	–	–	–	–	·	·	·
Cc1noc(/C=C/c2ccco2)c1S(=O)(=O)N1CCC(C(=O)NC(C)c2ccccc2)CC1 (stereo unspecified)	–	–	+	–	–	–	–	–	–
COc1cc(C(=O)N2CCC2(C)C(=O)NC(C)C)cc(OC)c1OC (stereo unspecified)	·	·	–	–	–	·	·	·	·
Cc1cc(C)c(S(=O)(=O)NCC(c2ccco2)N2CCc3ccccc3C2)c(C)c1 (stereo unspecified)	–	–	–	–	–	–	·	·	·
CCc1ccc(OCC(=O)NNC(=O)CSc2ncnc3sc(C)c(C)c23)cc1	–	–	+	–	–	–	–	–	–
O=c1[nH]c(=O)n(CCc2ccc(F)cc2)c(O)c1C=NCc1ccc2c(c1)OCO2	–	–	+	–	–	–	–	–	–
O=[N+]([O-])C(=C1SCCS1)C(=C(Cl)Cl)N1CCCCC1	–	–	–	–	–	–	·	·	·
COc1ccccc1C(=O)COC(=O)Cn1c(C)csc1=O	–	–	–	–	–	–	·	·	·
COc1ccc(CS(=O)c2nc(C)cc(C)c2S(C)(=O)=O)cc1 (stereo unspecified)	–	–	–	–	–	–	·	·	·
Brc1ccccc1C1CC(c2ccccc2)=Nc2ccccc2N1 (stereo unspecified)	–	–	+	–	–	–	–	–	–
Cn1cnnc1SCC(=O)Nc1sc2c(c1C(N)=O)CCC2	–	–	+	–	50	–	–	–	–
COc1ccc(NC(=O)Nc2nnc(-c3ccncc3)s2)cc1	–	–	–	–	–	–	·	·	·
CCCC(C)C(=O)Nc1ccc(Cl)cn1 (stereo unspecified)	–	–	+	–	–	–	–	–	–
Cc1ccc(NC(=O)CS(=O)CC(=O)Nc2cnc3ccccc3c2)cc1Cl (stereo unspecified)	–	–	+	–	–	–	–	–	–
Cc1cccc(N2CCN(S(=O)(=O)c3cc4c(cc3Cl)NC(=O)CO4)CC2)c1C	–	–	+	–	–	–	–	–	–
SMILES	PKA-R1A activ	TPT1 inh	Rpn11 inh	HNF4A DNA FP	CSN deneddyl inh	PKA-R2B act	Rpn11 inh conf	MMP-2 inh	Thrombin inh
CC(=O)Nc1ccc(N/C=C/C(=O)c2ccc(Cl)cc2)cc1	–	–	+	–	–	–	–	–	–
CCN(CC)Cc1c(C(=O)N/N=C/c2ccncc2)nnn1-c1nonc1N	–	–	+	50	–	–	–	–	–
CCc1ccc2[nH]c(=O)c(CN(Cc3ccccc3OC)Cc3nnnn3Cc3ccco3)cc2c1	–	–	+	–	–	–	–	–	–
CCCCn1c(N)c(N(C)C(=O)C2CC(=O)N(Cc3ccco3)C2)c(=O)[nH]c1=O (stereo unspecified)	–	·	–	–	–	–	·	·	·
Cc1cc2c(=O)n(Cc3ccco3)c(SCC(=O)c3ccc(Cl)s3)nc2s1	–	–	+	–	–	–	–	–	–
CCNC(=S)/N=C(\N)Nc1nc(C)c2cc(C)ccc2n1	–	–	+	–	–	–	–	–	–
NC(N)=NCCCS(=O)(=O)Nc1ccc(Nc2c3ccccc3nc3cc([N+](=O)[O-])ccc23)cc1	–	·	+	–	–	–	–	–	48
O=C(N/N=C/c1ccc(Cl)c([N+](=O)[O-])c1)c1ccc2c(c1)OCCO2	–	·	+	–	–	–	–	54	–
CC(C1SC(=S)NC1=O)C1SC(=S)NC1=O (stereo unspecified)	–	·	+	–	38	–	42	–	–
Cc1ccc2nc(SCC(=O)c3cc(C)n(C)c3C)[nH]c2c1	–	–	–	–	–	–	·	·	·
CCS(=O)(=O)c1ccc(OC)c(N=Nc2ccc(O)c3ncccc23)c1	–	–	–	–	–	–	·	·	·
CCCCNC(=O)COC(=O)c1c2c(nc3ccccc13)/C(=C/c1cccs1)CC2	–	–	+	–	–	–	–	–	–
Cc1nnc(SCC(=O)N2N=C(c3ccc(Cl)cc3)CC2c2ccco2)[nH]c1=O (stereo unspecified)	–	–	+	–	–	–	–	–	–
C[C@@H]1Cn2cnc(C(=O)N[C@@H](C)c3ccccc3)c2C(=O)N1	–	·	–	–	–	–	·	·	·
Cc1ccc(S(=O)(=O)NC(=O)Nc2ccc(Cl)cn2)cc1	–	–	–	–	–	–	·	·	·
O=C(COC(=O)c1cc(S(=O)(=O)N2CCOCC2)ccc1O)Nc1ccc2c(c1)OCO2	–	·	–	–	–	–	·	·	·
Cc1c(C(=O)Nc2nnc(C3CC3)s2)oc2ccccc12	–	·	–	–	–	–	·	·	·
O=C1NC(=O)/C(=C\c2ccccc2OCc2ccc([N+](=O)[O-])cc2)N1	–	–	+	–	–	–	–	–	–
COc1cc(/C=N/NC(=O)Cc2ccc(Br)cc2)cc(OC)c1O	–	–	–	–	–	–	·	·	·
O=C1N(Cc2cccc(Cl)c2)C[C@@H]2C[C@@H](c3cccc4ncccc34)N3CCC[C@@]123	–	–	–	–	–	–	·	·	·
